Active and inactive are the calls of the source. No cut-off for these calls is given here.
How the values were obtained:
[1] = biological target: Histamine H2 receptor (Cavia porcellus) (UniProt P47747); experiment: Activity at histamine H2 receptor in isolated guinea pig atrium up to 10 uM; format: functional, tissue-based; settings: Cardiac atrium
[2] = biological target: Histamine H3 receptor (Cavia porcellus) (UniProt Q9JI35); experiment: Activity at histamine H3 receptor assessed as RAMHA-induced inhibition of electrically-stimulated guinea pig isolated ileum; format: functional, tissue-based; settings: filed as antagonist
Sequence of Histamine H3 receptor (Cavia porcellus) (Q9JI35 whole entry): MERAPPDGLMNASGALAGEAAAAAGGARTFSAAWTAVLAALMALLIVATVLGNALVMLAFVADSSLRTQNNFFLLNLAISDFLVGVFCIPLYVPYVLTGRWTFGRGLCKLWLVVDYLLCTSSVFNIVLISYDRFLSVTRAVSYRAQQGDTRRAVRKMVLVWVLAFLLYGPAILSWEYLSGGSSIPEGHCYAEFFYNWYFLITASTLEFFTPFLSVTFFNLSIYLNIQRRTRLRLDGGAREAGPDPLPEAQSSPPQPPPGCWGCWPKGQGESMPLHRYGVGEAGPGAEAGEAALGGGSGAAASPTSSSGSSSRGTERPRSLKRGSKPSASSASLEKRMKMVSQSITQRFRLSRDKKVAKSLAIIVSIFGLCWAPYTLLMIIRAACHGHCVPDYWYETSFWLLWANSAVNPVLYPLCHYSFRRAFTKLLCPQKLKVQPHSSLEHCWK

[3] = biological target: Histamine H1 receptor (Cavia porcellus) (UniProt P31389); experiment: Activity at histamine H1 receptor in isolated guinea pig ileum up to 10 uM; format: functional, tissue-based
Sequence of Histamine H1 receptor (Cavia porcellus) (P31389 whole entry): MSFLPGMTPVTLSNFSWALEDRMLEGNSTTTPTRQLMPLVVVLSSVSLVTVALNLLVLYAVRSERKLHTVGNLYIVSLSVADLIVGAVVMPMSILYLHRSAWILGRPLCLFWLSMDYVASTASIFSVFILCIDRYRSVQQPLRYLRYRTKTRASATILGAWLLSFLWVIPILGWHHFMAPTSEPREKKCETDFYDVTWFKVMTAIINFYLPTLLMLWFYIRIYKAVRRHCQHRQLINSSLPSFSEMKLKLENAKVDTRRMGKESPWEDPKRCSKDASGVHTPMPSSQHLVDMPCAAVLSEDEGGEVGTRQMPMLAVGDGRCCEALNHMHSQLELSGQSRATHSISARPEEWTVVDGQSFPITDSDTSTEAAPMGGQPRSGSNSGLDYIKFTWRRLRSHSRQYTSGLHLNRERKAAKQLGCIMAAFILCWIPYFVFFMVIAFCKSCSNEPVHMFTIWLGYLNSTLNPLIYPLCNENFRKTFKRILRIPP

Histamine H3 receptor [4] = biological target: T1, Histamine H3 receptor (Homo sapiens, UniProt Q9Y5N1); experiment: Displacement of [3H]RAMHA from human histamine H3 receptor transfected in SK-N-MC cells; format: cell-based
T1 sequence (Q9Y5N1 whole entry): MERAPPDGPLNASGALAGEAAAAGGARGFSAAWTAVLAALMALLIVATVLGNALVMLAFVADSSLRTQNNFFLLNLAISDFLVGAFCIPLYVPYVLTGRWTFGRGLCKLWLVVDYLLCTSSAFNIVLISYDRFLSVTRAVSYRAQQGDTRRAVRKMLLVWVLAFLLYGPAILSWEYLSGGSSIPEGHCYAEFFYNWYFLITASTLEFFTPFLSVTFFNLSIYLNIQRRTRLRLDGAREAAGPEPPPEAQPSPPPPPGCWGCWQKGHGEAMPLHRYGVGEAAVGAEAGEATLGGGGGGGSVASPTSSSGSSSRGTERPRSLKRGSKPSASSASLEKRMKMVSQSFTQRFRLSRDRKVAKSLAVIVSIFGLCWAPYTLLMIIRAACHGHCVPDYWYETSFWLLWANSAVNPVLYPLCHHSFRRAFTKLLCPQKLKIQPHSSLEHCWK
How it was run: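 Membranes from SK-N-MC cells stably expressing human H3 receptor, incubated 60 min at room temperature with 0.5 nM [3H](R)-α-methylhistamine in 50 mM Tris–HCl/5 mM EDTA, pH 7.4; compounds 0.01 nM–10 µM. Filtration, two ice-cold washes, scintillation counting. Non-specific binding: 10 µM histamine. IC50 estimated from displacement curves.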

Histamine H3 receptor [5] = biological target: Histamine H3 receptor (Rattus norvegicus, UniProt Q9QYN8); experiment: Displacement of [3H]RAMHA from histamine H3 receptor in rat brain membranes; format: cell membranes
Sequence of Histamine H3 receptor (Rattus norvegicus, UniProt Q9QYN8) (Q9QYN8 whole entry): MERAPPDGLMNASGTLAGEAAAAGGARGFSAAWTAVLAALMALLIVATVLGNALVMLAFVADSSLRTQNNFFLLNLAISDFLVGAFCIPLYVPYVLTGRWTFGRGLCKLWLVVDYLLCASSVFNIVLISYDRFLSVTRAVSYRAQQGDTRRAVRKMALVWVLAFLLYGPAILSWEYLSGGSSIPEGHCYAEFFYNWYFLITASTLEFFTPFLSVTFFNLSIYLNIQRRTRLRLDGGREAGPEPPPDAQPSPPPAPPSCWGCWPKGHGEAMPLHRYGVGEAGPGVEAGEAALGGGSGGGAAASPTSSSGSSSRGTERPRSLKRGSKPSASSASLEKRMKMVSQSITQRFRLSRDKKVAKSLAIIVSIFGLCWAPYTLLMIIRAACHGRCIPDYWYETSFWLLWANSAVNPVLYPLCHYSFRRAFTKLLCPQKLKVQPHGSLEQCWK
How it was run: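 Rat cerebral cortex membranes incubated 60 min at room temperature with 0.5 nM [3H](R)-α-methylhistamine in 50 mM Tris–HCl/0.5 mM EDTA/50 mM NaCl, pH 7.4; compounds 0.01 nM–10 µM. Rapid filtration, two ice-cold buffer washes, scintillation counting. Non-specific binding: 10 µM thioperamide. IC50 from displacement curves; mean of three experiments.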

[6] = biological target: T2, Acetylcholinesterase (Rattus norvegicus) (UniProt P37136); experiment: Inhibition of AChE in rat brain at 10 uM; format: tissue-based
T2 sequence (whole entry): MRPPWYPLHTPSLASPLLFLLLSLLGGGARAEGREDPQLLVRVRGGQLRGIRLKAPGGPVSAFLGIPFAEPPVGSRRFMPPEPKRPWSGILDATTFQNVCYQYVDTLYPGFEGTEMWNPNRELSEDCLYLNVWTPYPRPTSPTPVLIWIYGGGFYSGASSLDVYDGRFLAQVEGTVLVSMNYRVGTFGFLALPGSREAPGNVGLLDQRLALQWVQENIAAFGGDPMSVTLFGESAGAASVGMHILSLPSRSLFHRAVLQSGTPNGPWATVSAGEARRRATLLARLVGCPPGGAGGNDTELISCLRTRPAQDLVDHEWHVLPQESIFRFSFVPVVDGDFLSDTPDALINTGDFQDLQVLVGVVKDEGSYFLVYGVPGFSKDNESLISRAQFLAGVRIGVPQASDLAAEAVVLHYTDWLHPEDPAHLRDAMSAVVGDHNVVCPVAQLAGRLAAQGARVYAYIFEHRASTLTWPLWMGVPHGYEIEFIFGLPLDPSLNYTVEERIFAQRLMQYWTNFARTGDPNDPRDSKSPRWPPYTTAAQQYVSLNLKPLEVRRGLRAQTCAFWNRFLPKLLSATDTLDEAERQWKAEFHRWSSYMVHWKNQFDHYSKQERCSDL

Histamine H3 receptor [7] = biological target: T1, Histamine H3 receptor; experiment: Antagonist activity against histamine H3 receptor assessed as beta galactosidase reporter gene transactivation in SK-N-MC cells; format: functional, cell-based
How it was run: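 SK-N-MC cells expressing human H3 receptor; compounds (0.1 nM–10 µM) added to media, 5 min later forskolin (5 µM) and cumulative (R)-α-methylhistamine (0.1 nM–1 µM). After 6 h at 37 °C, cells lysed (0.5% Triton, 40 mM β-mercaptoethanol); read-out by absorbance 570 nm after overnight incubation at 20 °C.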

Sequence of Histamine H2 receptor (Cavia porcellus) (P47747 whole entry): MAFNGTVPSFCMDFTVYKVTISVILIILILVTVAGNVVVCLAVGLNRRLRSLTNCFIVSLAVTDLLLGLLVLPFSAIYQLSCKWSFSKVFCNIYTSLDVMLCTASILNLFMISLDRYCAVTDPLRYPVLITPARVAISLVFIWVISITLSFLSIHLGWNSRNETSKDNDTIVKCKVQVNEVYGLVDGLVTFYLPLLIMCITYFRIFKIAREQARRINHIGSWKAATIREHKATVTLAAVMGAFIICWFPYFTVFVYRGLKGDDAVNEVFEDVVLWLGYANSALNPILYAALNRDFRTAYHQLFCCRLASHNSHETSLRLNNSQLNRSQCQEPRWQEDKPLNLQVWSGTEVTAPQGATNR

Structure (SMILES) | Activity [1] | Activity [2] | Activity [3] | Ki (Histamine H3 receptor [4]) [nM] | Ki (Histamine H3 receptor [5]) [nM] | pKb (Histamine H3 receptor [7]) | inhibition [6] [%]
NCc1ccc(-c2ccc(CN)cc2)cc1 | inactive | Antagonist | inactive | 4470 | 8710 | – | –
CCCCCNCc1ccc(-c2ccc(CNCCCCC)cc2)cc1 | inactive | Antagonist | inactive | 759 | 3310 | – | –
c1cc(-c2ccc(CNC3CCCCC3)cc2)ccc1CNC1CCCCC1 | inactive | Antagonist | inactive | 562 | 2090 | – | –
CC1CCN(Cc2ccc(-c3ccc(CN4CCC(C)CC4)cc3)cc2)CC1 | inactive | Antagonist | inactive | 6.17 | 15.1 | – | 50
c1cc(-c2ccc(CN3CCCCC3)cc2)ccc1CNC1CCCCC1 | inactive | Antagonist | inactive | 1.7 | 9.12 | – | 50
CN(C)Cc1ccc(-c2ccc(CN(C)C)cc2)cc1 | inactive | Antagonist | inactive | 1.86 | 6.61 | – | –
CN(Cc1ccc(-c2ccc(CN(C)C3CCCCC3)cc2)cc1)C1CCCCC1 | inactive | Antagonist | inactive | 37.2 | 214 | – | –
CC1CC(C)CN(Cc2ccc(-c3ccc(CN4CC(C)CC(C)C4)cc3)cc2)C1 (stereo not drawn) | inactive | Antagonist | inactive | 398 | 676 | – | –

The next lines start with results.

Activity [1] | Activity [2] | Activity [3] | Ki (Histamine H3 receptor [4]) [nM] | Ki (Histamine H3 receptor [5]) [nM] | pKb (Histamine H3 receptor [7]) | Structure (SMILES) | inhibition [6] [%]
inactive | Antagonist | inactive | 46.8 | 115 | – | O=C1CCCCN1Cc1ccc(-c2ccc(CN3CCCCC3)cc2)cc1 | –
inactive | Antagonist | inactive | 1410 | 3890 | – | CC(=O)N1CCN(Cc2ccc(-c3ccc(CN4CCN(C(C)=O)CC4)cc3)cc2)CC1 | –
inactive | Antagonist | inactive | 0.339 | 1.2 | 8.77 | c1cc(-c2ccc(CN3CCCCC3)cc2)ccc1CN1CCCCC1 | –
inactive | Antagonist | inactive | 1230 | 4070 | – | c1cc(CN2CCCCC2)ccc1CN1CCCCC1 | –
inactive | Antagonist | inactive | 1.17 | 3.98 | – | c1cc(-c2ccc(CCN3CCCCC3)cc2)ccc1CCN1CCCCC1 | –
inactive | Antagonist | inactive | 12.3 | 81.3 | – | c1cc(-c2ccc(CN3CCOCC3)cc2)ccc1CN1CCOCC1 | –
inactive | Antagonist | inactive | 6.31 | 46.8 | – | CC(=O)N1CCN(Cc2ccc(-c3ccc(CN4CCCCC4)cc3)cc2)CC1 | –

— ChEMBL document CHEMBL1146028, “Dibasic non-imidazole histamine H3 receptor antagonists with a rigid biphenyl scaffold” (Bioorg Med Chem Lett, 2006)
